In paper PMC9434060 (Heliyon, 2022):

Assays:
[1] = system: XCGL-1; experiment: Competitive elution of XCGL-1 from lactose resin; parameters: species or system Xenopus laevis; details: carbohydrate 6.5 mM in binding buffer, western blot
Outline: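 Lactose-agarose resin (250 μL) settled in a spin column and washed three times with binding buffer (20 mM HEPES pH 7.5, 150 mM NaCl, 10 mM CaCl2). Protein (250 μL, 0.1 μM) bound for 5 min, then washed three times. Elution with each carbohydrate at 6.5 mM in binding buffer; eluates analysed by western blot.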

[2] = system: His6 XCGL-1 CRD; experiment: Inhibition of His6 XCGL-1 CRD hemagglutination by carbohydrates; assay type: cell-based, Xenopus laevis; details: pig red blood cells, 25 nM XCGL-1
[3] = molecular target: His6 XCGL-1 (Xenopus laevis, UniProt Q91719); experiment: Inhibition of His6 XCGL-1 hemagglutination by carbohydrates; assay type: cell-based; details: pig red blood cells, 25 nM XCGL-1
Outline: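 Fresh pig blood collected into sodium citrate tubes. Red cells washed in 20 mM HEPES pH 7.5, 150 mM NaCl, 10 mM CaCl2 and used as a 2.5% suspension. Incubated with 25 nM lectin plus carbohydrate at various concentrations in a Terasaki plate. Agglutination photographed after 1 h. MIC is the minimum carbohydrate concentration inhibiting agglutination.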

[4] = system: Refolded XCGL-1 CRD; experiment: Inhibition of refolded XCGL-1 CRD hemagglutination by carbohydrates; assay type: cell-based, Xenopus laevis; details: pig red blood cells; for concentration at which inhibition of hemagglutination was observed: 25 nM XCGL-1; for inhibition of hemagglutination at 25 mM: 25 nM XCGL-1, carbohydrate 25 mM
[5] = system: XCGL-1; experiment: Inhibition of XCGL-1 hemagglutination; assay type: cell-based, Xenopus laevis; details: pig red blood cells; for inhibition of hemagglutination by carbohydrates: 25 nM XCGL-1; for inhibition of agglutination: 50 nM XCGL-1, millimolar concentrations
Outline: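 Citrated fresh pig red cells, washed in 20 mM HEPES pH 7.5, 150 mM NaCl, 10 mM CaCl2, used as a 2.5% suspension in a Terasaki plate. Two set-ups: carbohydrates at various concentrations with 25 nM lectin; EDTA or galactose at millimolar concentrations with 50 nM lectin. Plates photographed after 1 h.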

His6 XCGL-1, sequence (Q91719 18-313): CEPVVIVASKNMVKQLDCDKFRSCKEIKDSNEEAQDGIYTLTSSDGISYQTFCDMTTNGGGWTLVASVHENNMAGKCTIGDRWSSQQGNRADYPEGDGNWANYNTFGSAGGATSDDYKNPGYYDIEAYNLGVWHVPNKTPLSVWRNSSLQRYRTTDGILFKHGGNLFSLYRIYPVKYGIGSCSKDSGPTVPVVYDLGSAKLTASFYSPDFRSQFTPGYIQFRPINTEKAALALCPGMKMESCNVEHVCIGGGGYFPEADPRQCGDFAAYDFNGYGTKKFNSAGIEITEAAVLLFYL

OC[C@H]1O[C@@H](O[C@H]2[C@H](O)[C@@H](O)[C@H](O)O[C@@H]2CO)[C@H](O)[C@@H](O)[C@H]1O [lactose, β-D-Gal-(1→4)-D-Glc]
competitive elution of XCGL-1 bound to lactose resin [1]: able to elute XCGL-1 competitively | minimum inhibitory concentration (MIC) of hemagglutination [2]: 10 mM | minimum inhibitory concentration (MIC) of hemagglutination [3]: 15 mM | concentration at which inhibition of hemagglutination was observed [4]: > 20 mM

OC[C@H]1OC(O)[C@@H](O)[C@@H](O)[C@@H]1O (stereo partly drawn) [mannose, D-mannose]
inhibition of hemagglutination by carbohydrates [5]: could not inhibit hemagglutination

C[C@H](O)[C@@H](O)[C@@H](O)[C@H](O)C=O [fucose, L-fucose]
inhibition of hemagglutination by carbohydrates [5]: could not inhibit hemagglutination

OC[C@H]1O[C@H](OCC2O[C@@H](O)[C@H](O)[C@@H](O)[C@@H]2O)[C@H](O)[C@@H](O)[C@H]1O (stereo partly drawn) [melibiose, α-D-Gal-(1→6)-D-Glc]
competitive elution of XCGL-1 bound to lactose resin [1]: able to elute XCGL-1 competitively | minimum inhibitory concentration (MIC) of hemagglutination [2]: 10 mM | minimum inhibitory concentration (MIC) of hemagglutination [3]: 15 mM | concentration at which inhibition of hemagglutination was observed [4]: > 20 mM

CC(=O)N[C@@H]1[C@@H](O)[C@H](O)[C@@H](CO)O[C@H]1O [N-acetylglucosamine, N-acetyl-D-glucosamine]
inhibition of hemagglutination by carbohydrates [5]: could not inhibit hemagglutination

OC[C@H]1OC(O)[C@H](O)[C@@H](O)[C@@H]1O (some centres unmarked) [glucose]
inhibition of hemagglutination by carbohydrates [5]: could not inhibit hemagglutination

O=C[C@H](O)[C@@H](O)[C@@H](O)[C@H](O)CO [galactose, D-galactose]
inhibition of agglutination [5]: inhibited | competitive elution of XCGL-1 bound to lactose resin [1]: able to elute XCGL-1 competitively | minimum inhibitory concentration (MIC) of hemagglutination [2]: 10 mM | minimum inhibitory concentration (MIC) of hemagglutination [3]: 15 mM | inhibition of hemagglutination at 25 mM [4]: not efficient at inhibiting hemagglutination

O=C(O)CN(CCN(CC(=O)O)CC(=O)O)CC(=O)O [EDTA]
inhibition of agglutination [5]: inhibited

CC(=O)N[C@H]1C(O)O[C@H](CO)[C@H](O)[C@@H]1O[C@H]1O[C@H](CO)[C@H](O)[C@H](O)[C@H]1O (stereo partly drawn) [α-D-Gal-(1→3)-D-GalNAc]
competitive elution of XCGL-1 bound to lactose resin [1]: able to elute XCGL-1 competitively | minimum inhibitory concentration (MIC) of hemagglutination [2]: 2.5 mM | minimum inhibitory concentration (MIC) of hemagglutination [3]: 5 mM | inhibition of hemagglutination at 25 mM [4]: no inhibition

CC(=O)N[C@H]1C(O)O[C@H](CO)[C@H](O)[C@@H]1O (stereo partly drawn) [N-acetylgalactosamine, N-acetyl-D-galactosamine]
inhibition of hemagglutination by carbohydrates [5]: could not inhibit hemagglutination
